Screening results (PubChem BioAssay)
DNA FID counter-1: compounds displacing fluorescent DNA intercalator, primary screen, artefact control for HCV NS3 helicase inhibitor project, biochemical, FID fluorescence. 0.17% of 290,000 active. DNA fluorescent intercalator displacement. inhibition, % at 7.9 µM. AID 1845, 2009;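 further: 0% = vehicle and 100% = reference compound; higher means more ethidium bromide displaced from hairpin DNA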
MLLE-PAM2 inh: inhibitors of PABP1 MLLE–PAM2 peptide binding, primary screen, biochemical, fluorescence polarization, FITC-PAM2, GST-MLLE | Polyadenylate-binding protein 1 (Homo sapiens), P11940 | inhibition, % at 20 µM | 0.36% of 360,000 active; in the data active means inhibition above about 35%, passing the limit was not always enough;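 further: plate controls were DMSO wells with GST-MLLE for no effect and wells lacking GST-MLLE protein for full effect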
HCV NS3 hel inh: inhibitors of HCV NS3 helicase, primary screen, biochemical, Cy5 molecular beacon fluorescence. Hepatitis C virus NS3 helicase. NS3 helicase DNA unwinding. inhibition, % at 10.9 µM. 0.56% of 290,000 active;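 active means inhibition above the mean of all tested compounds plus 3 SD, set per campaign, cut at about 35% in these data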;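 further: 0% = DMSO wells and 100% = thioflavine S control wells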
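test system = hepatitis C virus NS3 helicase domain fragment enzyme | reagent = annealed dual-labelled DNA beacon duplex, ATP-started | times = 1 h at 25 °C | detection = Cy5 fluorescence, 0 and 60 min reads | read-out basis = percent inhibition from t60/t0 fluorescence ratio | control set = DMSO and thioflavine S | replication = one well per compound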
eIF4H FP inh: human eIF4H binding inhibitors, primary screen, translation initiation inhibitor project, biochemical, uHTS, fluorescence polarization; inhibition, % at 35 µM; AID 2012, 2009; 0.94% of 290,000 active; eIF4H fluorescence polarization binding assay; Eukaryotic translation initiation factor 4H (Homo sapiens), Q15056; call rule not given here;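 further: calls also rest on retests at 20 µM and on dose response follow-up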
PABP polyA inh: PABP poly(A) RNA binding inhibitors, primary screen, biochemical, fluorescence polarization, uHTS. inhibition, % at 35 µM. Polyadenylate-binding protein 1 (Homo sapiens), P11940. 1% of 290,000 active. AID 2014, 2009; call rule not given here;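 further: calls also rest on retests at 20 µM and on dose response follow-up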
core dimer inh: inhibitors of HCV core protein dimerization, primary screen, biochemical, TR-FRET, high-throughput. TR-FRET GST/Flag-core106 dimerization, 1536-well. 0.33% of 300,000 active. inhibition, % at 5 µM. AID 1899, 2009;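 active means inhibition above the mean of all tested compounds plus 3 SD, set per screening campaign, cut at about 45% in these data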
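Assay system: tagged HCV core106 pair (GST and Flag); medium: KF-containing HEPES buffer, pH 7.45, DTT, CHAPS, BSA; also added: Eu donor and XL665 acceptor anti-tag antibodies; dosing: 5 µM single dose; timing: compound-protein-antibody incubation 4 h at 22.5 °C; signal: TR-FRET 671 and 617 nm emission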
NS3 hel confirm: HCV NS3 helicase inhibitors, retest, confirmation, biochemical, Cy5 molecular beacon fluorescence, triplicate | inhibition, % at 10.9 µM | shares compounds with HCV NS3 hel inh | 31% of 1,600 active | NS3 helicase DNA unwinding;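 active means inhibition above the mean of all tested compounds plus 3 SD, cutoff set per campaign, cut at about 36% in these data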
DNA FID counter-2: compounds displacing fluorescent DNA intercalator, artefact control for HCV NS3 helicase inhibitor project, biochemical, FID fluorescence, triplicate; DNA fluorescent intercalator displacement; shares compounds with HCV NS3 hel inh; 4% of 1,600 active; inhibition, % at 7.9 µM;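 further: 0% = vehicle and 100% = reference compound; higher means more displacement of ethidium bromide from the DNA hairpin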
* hit, by the source's call. Rows were chosen to be rich in hits. Some 2% of all compounds tested hit in one or more screens of this group. Unless noted, no stated cut-off is given here; in the data, active means inhibition above about 37%; inactive means the rest.

For Cc1cc2oc(=O)cc(CN3CCCCC3C)c2cc1C (stereo unspecified) the results were DNA FID counter-1 -9, MLLE-PAM2 inh -21, HCV NS3 hel inh 36*, eIF4H FP inh 7, PABP polyA inh 10, core dimer inh 13, NS3 hel confirm 0 and DNA FID counter-2 8.
For Cc1ccc([C@H]2C[C@H](O)[C@@H](n3cc(C4CC4)nn3)CN2C(=O)c2cccs2)cc1 the results were MLLE-PAM2 inh -6.
`Cn1c(SCC(=O)NCc2ccco2)nnc1-c1ccccc1` gave DNA FID counter-1 -7, MLLE-PAM2 inh 4, HCV NS3 hel inh 0, eIF4H FP inh -2, PABP polyA inh 0 and core dimer inh -11.
`CCCCn1c(NC(=O)c2ccccc2Cl)c(C#N)c2nc3ccccc3nc21` gave DNA FID counter-1 -16, MLLE-PAM2 inh -16, HCV NS3 hel inh 47*, eIF4H FP inh -3, PABP polyA inh 5, core dimer inh 22, NS3 hel confirm 69* and DNA FID counter-2 0.
For CCCCn1nnnc1C(c1cccc2ccccc12)N1CCN(C/C=C/c2ccccc2)CC1 (stereo unspecified) the results were MLLE-PAM2 inh -2.
Screening CN1C(=O)[C@H]2[C@@H](/C=C/c3ccccc3)N3C(=O)CN(CCO)C(=O)[C@@]3(Cc3ccccc3)[C@H]2C1=O returned DNA FID counter-1 -17, MLLE-PAM2 inh -2, HCV NS3 hel inh 44*, eIF4H FP inh -7, PABP polyA inh 2, core dimer inh -12, NS3 hel confirm -14 and DNA FID counter-2 -8.
CCc1c(Cl)nc(N)nc1Nc1ccccc1C was read as MLLE-PAM2 inh -54.
For CC(C)NC(=O)C1(C)CCCN1C(=O)c1ccccc1Br (stereo unspecified) the results were MLLE-PAM2 inh -9.
Screening O=C(O)c1ccc(CNC(=O)C2CCN(S(=O)(=O)c3ccc4c(c3)OCCO4)CC2)cc1 returned MLLE-PAM2 inh 17.
COCCNc1nc(Nc2ccc(C(=O)OC)cc2)c2sccc2n1 was read as MLLE-PAM2 inh -2.
For O=C1CC2(CCN(S(=O)(=O)c3ccccc3F)CC2)Oc2ccccc21 the results were MLLE-PAM2 inh 14 and core dimer inh 2.
For Cc1ccc(NC(N)=S)cc1 the results were DNA FID counter-1 -2, MLLE-PAM2 inh -67, HCV NS3 hel inh 36*, eIF4H FP inh -5, PABP polyA inh -7, core dimer inh 0, NS3 hel confirm 2 and DNA FID counter-2 3.
`Cc1cc(C)cc(-n2c3nc4ccccc4nc3c3c(=O)n(Cc4ccco4)cnc32)c1` gave DNA FID counter-1 -22, MLLE-PAM2 inh -18, HCV NS3 hel inh 43*, eIF4H FP inh 44, PABP polyA inh 5 and core dimer inh 60*.
Screening COc1ccc(/C=C\c2onc(C)c2S(=O)(=O)N2CCC(C(=O)NCc3ccco3)CC2)cc1 returned DNA FID counter-1 -34, MLLE-PAM2 inh 3, HCV NS3 hel inh 50*, eIF4H FP inh -2, PABP polyA inh 0, core dimer inh -6, NS3 hel confirm -1 and DNA FID counter-2 -18.
Screening OC(c1ccc(-c2ccccc2)cc1)c1ncc(-c2ccc(F)cc2)[nH]1 (stereo unspecified) returned MLLE-PAM2 inh -8.
`CC(=O)OCCc1[nH]c2ccccc2c1C` gave DNA FID counter-1 -21, MLLE-PAM2 inh 0, HCV NS3 hel inh 52*, eIF4H FP inh -1, PABP polyA inh 2, core dimer inh -7, NS3 hel confirm -16 and DNA FID counter-2 2.
For O=C(COC(=O)/C=C/c1cccc([N+](=O)[O-])c1)NCC1CCCO1 (stereo unspecified) the results were DNA FID counter-1 1, MLLE-PAM2 inh 4, HCV NS3 hel inh 48*, eIF4H FP inh -10, PABP polyA inh 48, core dimer inh 1, NS3 hel confirm -7 and DNA FID counter-2 4.
Screening O=c1[nH][nH]c2c(N=Cc3ccccc3O)ccc(F)c12 returned DNA FID counter-1 -7, MLLE-PAM2 inh 49*, HCV NS3 hel inh 53*, eIF4H FP inh inconclusive, PABP polyA inh inconclusive, NS3 hel confirm 18 and DNA FID counter-2 24.
`O=C(Nc1nnc(C2=COCCO2)o1)c1cccc(Br)c1` gave DNA FID counter-1 -11, MLLE-PAM2 inh 21, HCV NS3 hel inh 39*, eIF4H FP inh -2, PABP polyA inh 0, core dimer inh -4, NS3 hel confirm -8 and DNA FID counter-2 4.
CCNc1nc(-c2cc(C)n(Cc3ccco3)c2C)cs1 was read as DNA FID counter-1 -17, MLLE-PAM2 inh 4, HCV NS3 hel inh 7, eIF4H FP inh inconclusive, PABP polyA inh 4 and core dimer inh 30.
`Cc1cc(-c2csc(NC(=O)c3ccccc3C(F)(F)F)n2)c(C)n1Cc1ccccc1` gave DNA FID counter-1 -10, MLLE-PAM2 inh -29, HCV NS3 hel inh 50*, eIF4H FP inh 12, PABP polyA inh 4, core dimer inh 37, NS3 hel confirm 6 and DNA FID counter-2 0.
Screening C#CCOCCOCCOCCNc1nc(N2CCN(C(=O)[C@H]([C@@H](C)CC)n3cc([C@@H](N)CC(C)C)nn3)CC2)nc(N2CCN(C(=O)[C@H](Cc3ccc(O)cc3)n3cc([C@@H](N)C(C)CC)nn3)CC2)n1 (stereo partly specified) returned DNA FID counter-1 35, MLLE-PAM2 inh 5, HCV NS3 hel inh -69, eIF4H FP inh 51, PABP polyA inh 7 and core dimer inh -19.
For CC(C)CCc1noc(CN2CCN(c3ccc(Cl)cn3)CC2)n1 the results were DNA FID counter-1 -13, MLLE-PAM2 inh 16, HCV NS3 hel inh 1, eIF4H FP inh -10, PABP polyA inh 5 and core dimer inh -5.
